≈ marks a conversion by molar mass, not a printed value.
How the values were obtained:
[1] = tested on: Micrococcus luteus; assay: Antibiofilm activity against Micrococcus luteus MTCC 2470 incubated for 24 hrs under static condition by crystal violet staining-based assay; format: functional
In short: (§1)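 Strains grown overnight in tryptone soy broth with 0.5% glucose. Compound (250 to 0) mixed with inoculum at 5 × 10^5 CFU/mL in polystyrene microtiter plates. Non-adherent cells washed off with PBS; wells stained with 0.1% crystal violet, dye solubilised in 95% ethanol, absorbance read at 540 nm. IC50 for 50% biofilm inhibition taken from dose-response curves. Triplicates, mean ± S.D.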

[2] = tested on: Candida albicans; assay: Antifungal activity against Candida albicans MTCC 854 after 24 hrs by well diffusion method; format: functional; details: MTCC 854, 24 h
In short: (§2)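 Candida/Issatchenkia lawns (0.1 mL suspension) on Mueller-Hinton agar; 6.0 mm bored wells receive compound across a 250 to 0.48 per-well dose range, methanol as negative control. Plates kept 24 h at 30 °C. MIC is the lowest concentration producing a visible inhibition zone. Duplicate runs, mean values.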

[3] = Cytotoxicity against human DU145 cells assessed as cell growth inhibition by MTT assay; format: functional, cell-based; details: DU-145
[4] = tested on: Raoultella planticola; assay: Antibiofilm activity against Klebsiella planticola MTCC 530 incubated for 24 hrs under static condition by crystal violet staining-based assay; format: functional; in short: as §1
[5] = tested on: Nakaseomyces glabratus; assay: Fungicidal activity against Candida glabrata MTCC 3019 after 24 hrs; format: functional; details: MTCC 3019, 24 h
In short: (§3)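 Candida grown overnight in Mueller Hinton broth. Compound serially diluted in the same broth from 150 to 0 and inoculated to a final 1.5 × 10^8 CFU/mL (0.5 McFarland), then 24 h at 37 °C. Tube contents plated onto Mueller Hinton agar for 24 h at 37 °C. MFC is the lowest concentration killing the yeast. Duplicates.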

[6] = tested on: Candida albicans; assay: Fungicidal activity against Candida albicans MTCC 3018 after 24 hrs; format: functional; details: MTCC 3018, 24 h; in short: as §3
[7] = tested on: Candida albicans; assay: Antifungal activity against Candida albicans MTCC 1637 after 24 hrs by well diffusion method; format: functional; details: MTCC 1637, 24 h; in short: as §2
[8] = tested on: Escherichia coli; assay: Antibiofilm activity against Escherichia coli MTCC 739 incubated for 24 hrs under static condition by crystal violet staining-based assay; format: functional; in short: as §1
[9] = tested on: [Candida] aaseri; assay: Fungicidal activity against Candida aaseri MTCC 1962 after 24 hrs; format: functional; details: Yamadazyma aaseri, MTCC 1962, 24 h; in short: as §3
[10] = tested on: Bacillus subtilis; assay: Antibiofilm activity against Bacillus subtilis MTCC 121 incubated for 24 hrs under static condition by crystal violet staining-based assay; format: functional; in short: as §1
[11] = tested on: Candida albicans; assay: Fungicidal activity against Candida albicans MTCC 183 after 24 hrs; format: functional; details: MTCC 183, 24 h; in short: as §3
[12] = tested on: Staphylococcus aureus; assay: Antibiofilm activity against Staphylococcus aureus MLS16 MTCC 2940 incubated for 24 hrs under static condition by crystal violet staining-based assay; format: functional; in short: as §1
[13] = tested on: Candida albicans; assay: Antifungal activity against Candida albicans MTCC 183 after 24 hrs by well diffusion method; format: functional; details: MTCC 183, 24 h; in short: as §2
[14] = tested on: Raoultella planticola; assay: Antibacterial activity against Klebsiella planticola MTCC 530 after 24 hrs by well diffusion method; format: functional; details: MTCC 530, 24 h
In short: (§4)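 Bacteria spread (0.1 mL suspension) on Mueller-Hinton agar; 6.0 mm wells loaded with compound over a 250 to 0.48 per-well dose range, methanol as negative control. Incubated 24 h at 37 °C. MIC taken as the lowest concentration still giving an inhibition zone. Duplicates, mean reported.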

[15] = Antifungal activity against Candida glabrata MTCC 3019 after 24 hrs by well diffusion method; format: functional; details: Nakaseomyces glabratus; in short: as §2
[16] = tested on: Candida albicans; assay: Fungicidal activity against Candida albicans MTCC 3958 after 24 hrs; format: functional; details: MTCC 3958, 24 h; in short: as §3
[17] = tested on: Pseudomonas aeruginosa; assay: Antibiofilm activity against Pseudomonas aeruginosa MTCC 2453 incubated for 24 hrs under static condition by crystal violet staining-based assay; format: functional; in short: as §1
[18] = tested on: Pichia kudriavzevii; assay: Fungicidal activity against Candida krusei MTCC 3020 after 24 hrs; format: functional; details: MTCC 3020, 24 h
In short: (§5)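 Broth dilution in Mueller Hinton broth with serial compound concentrations from […]. Overnight Candida cultures added to a final 1.5 × 10^8 CFU/mL (0.5 McFarland). Incubated 24 h at 37 °C, then 10 µL of each tube plated on Mueller Hinton agar for 24 h at 37 °C. MFC taken as the lowest concentration that kills the strain. Run in duplicate.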

[19] = tested on: Escherichia coli; assay: Antibacterial activity against Escherichia coli MTCC 739 after 24 hrs by well diffusion method; format: functional; details: MTCC 739, 24 h; in short: as §4
[20] = tested on: Candida albicans; assay: Fungicidal activity against Candida albicans MTCC 854 after 24 hrs; format: functional; details: MTCC 854, 24 h; in short: as §3
[21] = tested on: Staphylococcus aureus; assay: Antibacterial activity against Staphylococcus aureus MLS16 MTCC 2940 after 24 hrs by well diffusion method; format: functional; details: MLS16 MTCC 2940, 24 h; in short: as §4
[22] = tested on: Pichia sporocuriosa; assay: Fungicidal activity against Issatchenkia hanoiensis MTCC 4755 after 24 hrs; format: functional; details: MTCC 4755, 24 h; in short: as §5
[23] = tested on: [Candida] aaseri; assay: Antifungal activity against Candida aaseri MTCC 1962 after 24 hrs by well diffusion method; format: functional; details: Yamadazyma aaseri, MTCC 1962, 24 h; in short: as §2
[24] = tested on: Staphylococcus aureus; assay: Antibiofilm activity against Staphylococcus aureus MTCC 96 incubated for 24 hrs under static condition by crystal violet staining-based assay; format: functional; in short: as §1
[25] = tested on: Candida albicans; assay: Antifungal activity against Candida albicans MTCC 3958 after 24 hrs by well diffusion method; format: functional; details: MTCC 3958, 24 h; in short: as §2

IC50 [1]: 2.3 µg/mL (≈ 10.6 µM)
MIC [2]: 15.6 µg/mL (≈ 71.8 µM)
MIC [7]: 7.8 µg/mL (≈ 35.9 µM)
IC50 [10]: 2.6 µg/mL (≈ 12 µM)
IC50 [12]: 2.1 µg/mL (≈ 9.66 µM)
MIC [13]: 15.6 µg/mL (≈ 71.8 µM)
MIC [15]: 15.6 µg/mL (≈ 71.8 µM)
MIC [19]: 7.8 µg/mL (≈ 35.9 µM)
MIC [21]: 3.9 µg/mL (≈ 17.9 µM)
MIC [23]: 15.6 µg/mL (≈ 71.8 µM)
IC50 [24]: 4.5 µg/mL (≈ 20.7 µM)
MIC [25]: 7.8 µg/mL (≈ 35.9 µM)
Structure (SMILES): CCCCCCCCC[C@H](O)[C@H](N)CO
IC50 [3]: 34.1 µM
IC50 [4]: 9.2 µg/mL (≈ 42.3 µM)
MFC [5]: 15.6 µg/mL (≈ 71.8 µM)
MFC [6]: 15.6 µg/mL (≈ 71.8 µM)
INH [8]: 4.6 µg/mL
MFC [9]: 31.2 µg/mL (≈ 144 µM)
MFC [11]: 15.6 µg/mL (≈ 71.8 µM)
MIC [14]: 15.6 µg/mL (≈ 71.8 µM)
MFC [16]: 15.6 µg/mL (≈ 71.8 µM)
INH [17]: 3.9 µg/mL
MFC [18]: 15.6 µg/mL (≈ 71.8 µM)
MFC [20]: 15.6 µg/mL (≈ 71.8 µM)
MFC [22]: 31.2 µg/mL (≈ 144 µM)

Source: ChEMBL document CHEMBL3853298, “Total synthesis and in vitro bioevaluation of clavaminols A, C, H & deacetyl clavaminol H as potential chemotherapeutic and antibiofilm agents” (Eur J Med Chem, 2016)
